Shown are actives, neighbours in structure and some others; about 2.2% of the full set was active somewhere.
MT1-MMP act inh = blockers of MT1-MMP proenzyme processing, primary screen, HT1080 RFP-PRO-GFP cells, GFP/RFP fluorescence; GFP/RFP ratio change, % at 20 µM; 0.061% of 360,000 active; AID 651647, 2012; Matrix metalloproteinase-14 (Homo sapiens), P50281; GFP/RFP ratio fluorescence, overnight; percent of plate control window, DMSO zero;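 active = GFP/RFP ratio change of at least 30% with cell ATP level not reduced by more than half and red fluorescence within 50% of control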
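Assay system – RFP-PRO-GFP reporter HT1080 cells · Compound dosing – single dose of 20 µM compound, 1% DMSO final · Incubation – overnight compound exposure at 37 °C · Measure – GFP/RFP fluorescence ratio · Benchmarks – DMSO wells and RFP-L50D-GFP cells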
proKLK7 act = proKLK7 zymogen activators, primary screen, biochemical, fluorescence intensity. activation, % at 7 µM. Kallikrein-7 (Homo sapiens), P49862. purified proKLK7, EDANS-DABCYL substrate fluorescence; 100% is mature enzyme control, 0% vehicle. 0.9% of 370,000 active;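 active = activation above the mean of all tested compounds plus 3 SD, computed per campaign excluding outliers beyond control limits, cut at about 13% in these data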
DDE Tn7 FP inh = inhibitors of Tn7 peptide binding to fibrin DD(E), primary screen, biochemical, fluorescence polarization, human fibrin, Tn7 probe | inhibition, % at 8.3 µM | FP displacement of FITC-Tn7 peptide from fibrin DD(E); 0% = median of compound wells per plate | AID 720508, 2013 | 0.13% of 370,000 active;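 active = inhibition above the mean of compounds falling within the control limits plus 3 SD of them, cut at about 14% in these data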
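Also added: labelled Tn7 tracer, 0.1 µM; Assay system: human fibrin DD(E) protein; Amount: 2 µM fibrin DD(E); Schedule: 10 min compound pre-incubation, 3 h probe incubation at room temperature; Repeats: one replicate per compound; Read-out basis: percent inhibition; Measured by: fluorescence polarization of the labelled Tn7 tracer.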
SKN-1 inh = suppressors of acrylamide-induced Pgst-4::GFP reporter in worms, primary screen, SKN-1 inhibitor project, whole organism, uHTS, GFP/RFP fluorescence ratio, strain VP596; AID 624304, 2012; 0.49% of 360,000 active; C. elegans VP596 Pgst-4::GFP/RFP ratio, 24 h; inhibition, % at 21.8 µM;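 active = interference check ratio from 0.5 to 1.5 plus GFP to RFP signal ratio inhibition reaching or exceeding a fixed threshold, cut at about 30% in these data, passing the limit was not always enough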
DDE Tn6 FP inh = inhibitors of Tn6 peptide binding to fibrin DD(E), primary screen, biochemical, fluorescence polarization, human fibrin, Tn6 probe; inhibition, % at 8.3 µM; Fibrinogen beta chain (Homo sapiens), P02675; 0.21% of 370,000 active; Fibrin DD(E) TRITC-Tn6 fluorescence polarization displacement;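 active = inhibition above a per-campaign cutoff: mean of compounds within control limits plus 3 SD, cut at about 15% in these data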
Neddylation inh = inhibitors of cullin neddylation, primary screen, biochemical, TR-FRET, uHTS, NAE and Ubc12; NEDD8-conjugating enzyme Ubc12 (Homo sapiens) + NEDD8-activating enzyme E1 regulatory …; calls only at 25 µM; 0.58% of 360,000 active; in the data active = inhibition above about 36%
Target sequence (P61081 whole entry, looked up): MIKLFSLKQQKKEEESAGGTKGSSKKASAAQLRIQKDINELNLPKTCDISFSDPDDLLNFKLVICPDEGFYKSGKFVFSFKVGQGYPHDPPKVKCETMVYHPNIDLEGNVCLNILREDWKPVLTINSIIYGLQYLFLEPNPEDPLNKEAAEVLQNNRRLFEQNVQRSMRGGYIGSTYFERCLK
Target sequence (Q13564 whole entry, looked up): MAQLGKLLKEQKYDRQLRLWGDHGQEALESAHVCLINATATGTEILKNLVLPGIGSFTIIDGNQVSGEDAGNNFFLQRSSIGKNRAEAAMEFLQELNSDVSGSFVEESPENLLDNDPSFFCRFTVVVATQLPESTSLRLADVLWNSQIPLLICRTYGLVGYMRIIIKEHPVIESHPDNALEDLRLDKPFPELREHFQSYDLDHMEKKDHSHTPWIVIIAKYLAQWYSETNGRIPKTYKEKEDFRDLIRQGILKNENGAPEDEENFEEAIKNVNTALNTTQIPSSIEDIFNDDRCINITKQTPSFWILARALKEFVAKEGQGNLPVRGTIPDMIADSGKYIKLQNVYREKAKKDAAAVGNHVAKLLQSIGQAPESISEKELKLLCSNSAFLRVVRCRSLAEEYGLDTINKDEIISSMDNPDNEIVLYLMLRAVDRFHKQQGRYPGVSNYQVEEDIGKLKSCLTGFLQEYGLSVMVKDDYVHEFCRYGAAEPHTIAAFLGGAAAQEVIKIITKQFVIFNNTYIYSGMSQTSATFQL
Hits are given with their value; n = inactive; x = no result given; + = active, no number.

SMILES	MT1-MMP act inh	proKLK7 act	DDE Tn7 FP inh	SKN-1 inh	DDE Tn6 FP inh	Neddylation inh
Cc1ccc(/C=C/c2nnc(-c3cccs3)o2)cc1	x	n	n	n	n	n
Cc1ccc2c(c1)c(C)c(C)n2CC(O)CN1CCOCC1 (stereo unspecified)	n	n	n	39.3	n	n
Cc1noc(C)c1COC(=O)COc1ccc(C#N)cc1	n	n	n	n	n	n
O=C(C1CCCCC1)N1CCN(S(=O)(=O)c2ccc(Cl)cc2)CC1	n	n	n	37	n	n
Cc1ccc(O)c(CNc2cnc3ccccc3c2)c1	n	n	n	n	n	+
N#CC(C#N)=C(N)/C(C#N)=C/c1cc(O)c(O)c(O)c1	n	n	n	92.9	n	n
Cc1[nH]c2ccccc2c1C(=O)C(C)OC(=O)c1ccccc1NCCO (stereo unspecified)	n	n	n	n	n	+
Cc1cccc(N2CCN(Cc3oc(CO)cc(=O)c3O)CC2)c1C	n	n	n	n	n	n
O=C(O)CCN(Cc1ccccc1)S(=O)(=O)c1ccccc1Cl	n	n	n	n	n	n
Clc1ccc(-n2nnnc2-c2cnc3ccccc3c2-c2ccccc2)cc1	n	n	n	n	n	n
O=C(Nc1nccs1)c1ccc(-c2ccc(Cl)cc2)o1	n	n	n	41	n	n
CC1(C)C(=O)Nc2ccccc2N1C(=O)CSc1nnc2c(Cl)cc(Cl)cn12	n	n	n	n	n	n
Cc1c(C(=O)OC(C)CCN(C)C)oc2ccccc12 (stereo unspecified)	n	n	n	n	n	n
Clc1ccc(-c2nc(-c3cnccn3)no2)cc1	n	n	n	45.9	n	n
Cc1ccc(Nc2nc(N)nc(CSc3nnc(-c4ccncc4)o3)n2)cc1	n	n	n	46.1	n	n
Clc1cccc(OCc2nc(-c3ccncc3)no2)c1	n	n	n	47.6	n	n
COc1ccc(CCN(C)C(=O)CNC(=O)Cc2cccc3ccccc23)cc1OC	n	n	n	n	n	n
Cc1ccn2c(NC3CCCC3)c(-c3ccccn3)nc2c1	n	n	n	n	n	+
OCC(O)C(O)C(O)c1cnn(-c2ccccc2)n1 (stereo unspecified)	n	n	n	n	n	n
CNC(=S)Nc1ccc(-c2nc3ccc(C)cc3s2)cc1	n	n	n	n	n	n
c1csc(CSc2nc3ccccc3s2)c1	n	n	n	78	n	n
COc1cc(NC(=O)CN2c3cccc4cccc(c34)S2(=O)=O)cc(OC)c1OC	n	n	n	n	n	n
COC(=O)c1[nH]c(=O)c2ccccc2c1O	n	x	x	n	x	n
CCOc1ccc(N(C(C)C(=O)Nc2cccnc2)S(C)(=O)=O)cc1 (stereo unspecified)	n	n	n	n	n	n
COc1ccc(NC(=O)CSc2nnc(-c3ccncc3)n2C)cc1	n	n	n	n	n	n
Clc1ccc(-c2cnc3ccccc3n2)cc1	n	n	n	42.1	n	n
COc1ccccc1N1CCN(/N=C(\C)c2ccc(O)cc2)CC1	n	n	n	n	n	n
Cc1ccc(/C=C2\CCC3=C2OC(N)=C(C#N)C3c2ccc(C)cc2)cc1 (stereo unspecified)	n	x	x	35	x	n
O=c1oc2cc(O)ccc2c2ccccc12	n	n	n	n	n	n

Screening data deposited in PubChem BioAssay by several laboratories.
